≈ marks a conversion by molar mass, not a printed value. Read-outs that look alike come from different tables or passages of the source.

The target in assay [1] is T1, IMP-1 (Serratia marcescens, UniProt P52699). As to the kind of experiment: IC50 assay, nitrocefin hydrolysis, 10 min preincubation. The format is biochemical.
Assay [2] deals with T2, VIM-2 (Escherichia coli, UniProt Q5U7L7). The description is as above. Format: biochemical.
Assay [3] has as its target T3, NDM-1 (Klebsiella pneumoniae, UniProt C7C422). The description is as above. Format: biochemical.
In assay [4] the target is T4, L1 (Stenotrophomonas maltophilia, UniProt P52700). The assay is described as above. Format: biochemical, S. maltophilia.
T4 sequence (P52700 34-290): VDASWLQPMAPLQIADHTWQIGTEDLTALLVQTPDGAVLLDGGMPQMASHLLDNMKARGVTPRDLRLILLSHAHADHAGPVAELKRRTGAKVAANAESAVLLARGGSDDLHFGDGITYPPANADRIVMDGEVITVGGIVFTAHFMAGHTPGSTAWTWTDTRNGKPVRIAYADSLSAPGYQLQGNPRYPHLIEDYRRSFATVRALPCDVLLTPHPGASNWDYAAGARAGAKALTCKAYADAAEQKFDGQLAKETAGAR
Assay [5] concerns K. pneumoniae UWB116 (NDM-1). Particulars: NDM-1-producing K. pneumoniae clinical isolate, cited from earlier work.
Assay [6] deals with T3, NDM-1. Briefly: Ki determination, slow-binding progress curves with nitrocefin. The format is biochemical. The essentials:
(§1)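 Enzyme was added to nitrocefin in excess, with inhibitor dilutions spanning the variable-rate range: IMP-1 60 pM with 25 μM nitrocefin, VIM-2 39.2 pM with 100 μM, NDM-1 600 pM with 15 μM, L1 308 pM with 50 μM. Buffer was 50 mM HEPES pH 7.2, 50 μg/mL BSA, 0.01% Triton X-100, read at 482 nm and 30 °C for 10 min. Progress curves gave kobs; a linear fit of kobs versus [I] gave k–0 and Kiapp, then Ki.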

Assay [7] addresses T1, IMP-1. Described as above. Format: biochemical. The method in brief: as §1
The target in assay [8] is T4, L1. The description is as above. The format is biochemical, S. maltophilia. The essentials: as §1
Assay [9] has as its system MBLs (VIM-2, NDM-1, IMP-1, L1). As to the kind of experiment: IC50 assay, summary over the MBLs tested. The format is biochemical.
Assay [10] has as its target T2, VIM-2. Briefly: Ki determination, slow-binding progress curves with nitrocefin. The format is biochemical. The essentials:
as §1

In assay [11] the test system is P. aeruginosa UWB78 (VIM-2). As to the kind of experiment: Meropenem MIC, broth microdilution, clinical strain. Format: cell-based. Particulars: in the absence of inhibitor. A general note: Dilution methods test growth across graded concentrations, often in twofold steps.
Assay [12] concerns P. aeruginosa UWB41 (VIM-2). The assay is described as above. The format is cell-based. Particulars: Pseudomonas aeruginosa, read-out: Meropenem MIC.
The subject of assay [13] is non-MBL-producing C. freundii. Particulars: non-MBL-producing strain; cited from earlier work.
The test system of assay [14] is P. putida #UWB24 (VIM-2). As to the kind of experiment: Meropenem MIC, broth microdilution, clinical strain. Format: cell-based. Particulars: in the absence of inhibitor.
The test system of assay [15] is E. coli MG1655 NDM-1. As to the kind of experiment: Meropenem MIC, broth microdilution. The format is cell-based. Particulars: Escherichia coli, MG1655, read-out: Meropenem MIC.
Assay [16] has as its system S. maltophilia JKWZP (L1, L2). As to the kind of experiment: Meropenem MIC, broth microdilution, RND pump knockout strain. Particulars: Stenotrophomonas maltophilia, read-out: Meropenem MIC. Format: cell-based.
For assay [17], the system named is K. pneumoniae Ecl8 NDM-1. Briefly: Meropenem MIC, broth microdilution. The format is cell-based. Particulars: Klebsiella pneumoniae, ECL8NDM1, read-out: Meropenem MIC.
The test system of assay [18] is C. freundii D571 NDM-1. As to the kind of experiment: Meropenem MIC, broth microdilution. Format: cell-based. Particulars: Citrobacter freundii, D571NDM1, read-out: Meropenem MIC.
Assay [19] has as its system En. aerogenes 15-8358A NDM-1. Briefly: Meropenem MIC, broth microdilution. The format is cell-based. Particulars: Klebsiella aerogenes, read-out: Meropenem MIC.
The test system of assay [20] is non-MBL-producing En. aerogenes. Particulars: non-MBL-producing strain; cited from earlier work.
Assay [21] concerns E. coli MG1655 IMP-1. Briefly: Meropenem MIC, broth microdilution. The format is cell-based. Particulars: Escherichia coli, MG1655, read-out: Meropenem MIC.
Assay [22] deals with S. maltophilia K279a (L1, L2). Briefly: Meropenem MIC, broth microdilution, clinical strain. The format is cell-based. Particulars: Stenotrophomonas maltophilia, read-out: Meropenem MIC.
For assay [23], the system named is E. coli MG1655 VIM-1. As to the kind of experiment: Meropenem MIC, broth microdilution. The format is cell-based. Particulars: Escherichia coli, MG1655, read-out: Meropenem MIC.
The test system of assay [24] is non-MBL-producing K. pneumoniae. Particulars: non-MBL-producing strain; cited from earlier work.
In assay [25] the test system is E. coli MG1655 vector only. Briefly: Meropenem MIC, broth microdilution. Format: cell-based. Particulars: Escherichia coli, MG1655, read-out: Meropenem MIC.

T1 sequence (P52699 19-246, looked up): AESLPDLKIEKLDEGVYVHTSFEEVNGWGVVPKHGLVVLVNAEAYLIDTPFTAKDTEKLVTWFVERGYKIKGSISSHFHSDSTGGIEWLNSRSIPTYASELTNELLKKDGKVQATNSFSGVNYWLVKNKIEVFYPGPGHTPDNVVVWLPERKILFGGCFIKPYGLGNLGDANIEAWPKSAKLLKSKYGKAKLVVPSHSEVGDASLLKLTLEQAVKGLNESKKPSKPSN
T3 sequence (C7C422 29-270, looked up, species assumed): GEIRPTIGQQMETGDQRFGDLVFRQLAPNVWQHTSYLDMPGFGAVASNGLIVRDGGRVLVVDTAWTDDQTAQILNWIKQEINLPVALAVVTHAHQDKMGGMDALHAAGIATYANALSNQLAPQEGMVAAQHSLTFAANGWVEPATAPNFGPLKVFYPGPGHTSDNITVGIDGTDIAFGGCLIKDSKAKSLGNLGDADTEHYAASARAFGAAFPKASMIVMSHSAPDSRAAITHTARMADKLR

As usually defined, the IC50 is the concentration that inhibits the measured activity by half. Take `O=C(O)c1ccccn1` [compound 1, 2-picolinic acid]: the IC50 is greater than 100 µM in assay [1], 32.2 µM in assay [2], greater than 100 µM in assay [3] and greater than 100 µM in assay [4].
As for `Cc1cccc(C(=O)O)n1` [compound 2, 6-methylpicolinic acid], the IC50 in [1], in [2], in [3] and in assay [4] was greater than 100 µM throughout.
Turning to `N[C@H](CN[C@H](CN[C@@H](CC(=O)O)C(=O)O)C(=O)O)C(=O)O` [AMA, aspergillomarasmine A], the “Meropenem MIC” value in [5] (in the presence of 16 mg/L AMA) is 0.25 µg/mL; in assay [5] (in the presence of 32 mg/L AMA), less than 0.125 µg/mL.
As usually defined, the Ki is a measure of affinity in units of concentration, obtained from inhibition or displacement. On to `O=C(O)c1cccc(C(N(Cc2ccccc2)C(=O)c2cccs2)P(=O)(O)O)n1` (stereo not shown) [3c, 6-[(N-benzyl-1-thiophen-2-ylformamido)(phosphono)methyl]picolinic acid], for which the IC50 was 2.91 µM in assay [1]; 0.464 µM in assay [2]; 0.306 µM in assay [3]; 1.57 µM in assay [4]; 0.306 to 2.91 µM in assay [9] (read-out: IC50, range, against NDM-1, VIM-2 and IMP-1). For the same compound, the Ki in assay [6] stood at 0.034 ± 0.006 µM; in assay [7], 0.4 ± 0.2 µM; in assay [8] it was 0.4 ± 0.1 µM; in [10] it was 0.038 ± 0.009 µM. Further, the “Dissociative t1/2 = 2 / k-0” value in assay [7] (IMP-1) turned out to be 25 min. Also, the “potency compared to 3a” value in [4] (IC50, against L1) is roughly 0.9 fold. In addition, in assay [9] (IC50, against NDM-1, VIM-2 and IMP-1), the “improved potency compared to 3a” value is listed as 1.2–2.8 fold.
`O=C(O)c1cccc(C(O)P(=O)(O)O)n1` (stereo not shown) [3b, 6-[hydroxy(phosphono)methyl]picolinic acid]: the IC50 is 7.2 µM in assay [1], 1.9 µM in [2] and 2.05 µM in [4]. The Ki in assay [6] is 0.078 ± 0.008 µM; in [7], 1.5 ± 0.1 µM; in assay [8], 0.4 ± 0.1 µM; in assay [10], 0.61 ± 0.04 µM. Also, the “Dissociative t1/2 = 2 / k-0” value in assay [10] (VIM-2) is listed as 6 min.
For orientation: MIC means the lowest concentration found to suppress growth. On to `C[C@@H](O)[C@H]1C(=O)N2C(C(=O)O)=C(S[C@@H]3CN[C@H](C(=O)N(C)C)C3)[C@H](C)[C@H]12` [Meropenem], for which the “Meropenem MIC” value is 64 mg L^–1 in assay [11]; 0.06 µg/mL in assay [13]; 64 mg L^–1 in assay [14]; 0.06 µg/mL in [20]; no more than 0.25 µg/mL in [24]. Moreover, the MIC in assay [12] is 128 µg/mL (≈ 334 µM); in assay [15], greater than 256 µg/mL; in [16], 32 µg/mL (≈ 83.4 µM); in assay [17], greater than 256 µg/mL; in [18], 32 µg/mL (≈ 83.4 µM); in assay [19] it was 64 µg/mL (≈ 167 µM). Besides, the MIC is 16 µg/mL (≈ 41.7 µM) in assay [21], 16 µg/mL (≈ 41.7 µM) in [22], 4 µg/mL (≈ 10.4 µM) in assay [23] and less than 0.25 µg/mL in assay [25].
Regarding `O=P(O)(O)Cc1ccccn1` [compound 4, (pyridin-2-ylmethyl)phosphonic acid], the IC50 is greater than 100 µM in [1], 171 µM in assay [2], greater than 1000 µM in assay [3] and greater than 1000 µM in assay [4].

The values are drawn from PMC6007964 (Biochemistry, 2018).
